VIM-2 inhibitor: VIM-2 metallo-beta-lactamase inhibitors, primary screen, biochemical, epi-absorbance readout, Pseudomonas aeruginosa enzyme | purified VIM-2, nitrocefin hydrolysis, epi-absorbance fluorescence | actives 0.89% (n = 290,000) | AID 1527, 2009 | inhibition, % at 5.6 µM;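 active means inhibition above the mean of all tested compounds plus 3 SD, cutoff set per screening run, cut at about 7.5% in these data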;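 further: red hydrolysis product quenches plate fluorescence so inhibitors raise well fluorescence; 0% = enzyme with DMSO and 100% = DMSO without enzyme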
IMP-1 inhibitor: IMP-1 metallo-beta-lactamase inhibitors, primary screen, biochemical, epi-absorbance readout, Pseudomonas aeruginosa enzyme. metallo-beta-lactamase IMP-1 (Pseudomonas aeruginosa). purified IMP-1, nitrocefin hydrolysis, epi-absorbance fluorescence. inhibition, % at 5.6 µM. actives 0.45% (n = 290,000);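 active means inhibition above the mean plus 3 SD of all compounds in the same screening run, cut at about 4.5% in these data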;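 further: 0% = IMP-1 with DMSO and 100% = DMSO wells lacking enzyme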
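System: purified IMP-1 / Input: IMP-1 dispensed at 0.2 nM / Medium: 50 mM HEPES pH 7.1, 50 µM ZnSO4, 0.05% Brij 35 / Timing: 15 min enzyme–compound preincubation, then 25 min nitrocefin reaction, 25 °C / Technique: plate fluorescence quenching by hydrolysis product, ex 480/em 530 nm / Repeats: singlicate testing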
697 NFkB inh: inhibitors of PMA/ionomycin-induced NF-kB reporter, 697 cells, primary screen, B-cell NF-kB inhibitor project, cell-based, luminescence, uHTS; inhibition, % at 4 µM; actives 0.33% (n = 330,000); 697 B-cell NF-kB luciferase reporter, 16 h; in the data active means inhibition above about 35%
Mdm2-MdmX inh: inhibitors of human Mdm2-MdmX association, primary screen, cell-based, luminescence, split luciferase, SaOS-2, uHTS | SaOS-2 split-luciferase Mdm2/MdmX complementation | inhibition, % at 8 µM | AID 485346, 2010 | actives 3% (n = 330,000);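 active means inhibition of at least 50% at 8 µM in the primary screen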
Target sequence (O15151 whole entry, looked up): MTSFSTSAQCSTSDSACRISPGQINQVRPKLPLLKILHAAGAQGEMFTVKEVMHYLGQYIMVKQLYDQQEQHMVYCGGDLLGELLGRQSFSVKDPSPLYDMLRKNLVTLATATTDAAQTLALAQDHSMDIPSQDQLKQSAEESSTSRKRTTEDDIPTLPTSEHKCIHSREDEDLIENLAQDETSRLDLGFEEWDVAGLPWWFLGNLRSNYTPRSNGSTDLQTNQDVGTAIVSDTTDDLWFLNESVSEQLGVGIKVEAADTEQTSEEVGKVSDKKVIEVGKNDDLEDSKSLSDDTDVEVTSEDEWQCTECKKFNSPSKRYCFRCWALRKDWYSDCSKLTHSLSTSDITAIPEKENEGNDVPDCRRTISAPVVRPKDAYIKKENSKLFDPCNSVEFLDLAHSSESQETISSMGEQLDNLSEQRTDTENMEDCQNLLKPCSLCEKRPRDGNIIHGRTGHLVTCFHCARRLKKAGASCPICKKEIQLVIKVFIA
Target sequence (Q00987 whole entry, looked up): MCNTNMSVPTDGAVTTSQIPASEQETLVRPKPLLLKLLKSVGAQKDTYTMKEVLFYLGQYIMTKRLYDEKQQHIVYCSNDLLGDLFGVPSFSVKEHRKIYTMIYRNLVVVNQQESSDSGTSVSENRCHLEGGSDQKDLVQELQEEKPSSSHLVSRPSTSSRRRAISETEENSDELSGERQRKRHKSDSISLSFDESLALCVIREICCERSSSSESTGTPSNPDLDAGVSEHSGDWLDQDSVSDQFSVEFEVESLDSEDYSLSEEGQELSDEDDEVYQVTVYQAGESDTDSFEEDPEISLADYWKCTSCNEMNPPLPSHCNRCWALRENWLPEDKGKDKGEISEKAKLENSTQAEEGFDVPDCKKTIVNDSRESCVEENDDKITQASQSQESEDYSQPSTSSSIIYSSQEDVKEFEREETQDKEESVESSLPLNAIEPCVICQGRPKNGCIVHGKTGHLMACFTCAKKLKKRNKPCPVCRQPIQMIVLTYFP
Jurkat NFkB inh: inhibitors of induced NF-kB luciferase reporter, primary screen, TCR NF-kB activation inhibitor project, cell-based, luminescence, uHTS. Jurkat, PMA/ionomycin-induced NF-kB luciferase reporter. inhibition, % at 4 µM. actives 0.53% (n = 330,000); in the data active means inhibition above about 50%
aSyn 5UTR inh: MLPCN primary screen, SNCA 5' untranslated region | alpha-synuclein 5'UTR reporter, inhibitor activity | inhibition, % (tested at 7.5 µM) | actives 0.82% (n = 300,000) | AID 1813, 2009; in the data active means inhibition above about 60%;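 further: H4 neuroglioblastoma cells stably carrying SNCA 5'UTR luciferase fusion; 0% = DMSO wells and 100% = positive control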
Mdm2 MdmX conf: Mdm2-MdmX complex disruptors, retested hits, confirmation, luminescence, single concentration | shares compounds with Mdm2-MdmX inh | Mdm2-MdmX binding, luminescent assay | inhibition, % at 8 µM | actives 55% (n = 10,000) | AID 489028, 2010; in the data active means inhibition above about 40%
FLuc counter: full-length luciferase signal inhibition, confirmation, counter-screen for Mdm2/MdmX interaction inhibitor project, cell-based, single concentration, SaOS-2. shares compounds with Mdm2-MdmX inh. SaOS-2 full-length luciferase counterscreen, luminescence. inhibition, % at 8 µM. actives 77% (n = 6,200). AID 504607, 2011;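 active means mean inhibition at 8 µM reaching about 37%, which flags the compound as non-specific, limit read from the data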;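 further: p53-null SaOS-2 cells with luciferase driven by a doxycycline-inducible promoter; compound on cells about two nights before reading with doxycycline added after day one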
Numbers without * were called inactive; ? = inconclusive; . = no result given. In the library only some 4.7% were active in any assay of this set; here they are far more common.

SMILES	VIM-2 inhibitor	IMP-1 inhibitor	697 NFkB inh	Mdm2-MdmX inh	Jurkat NFkB inh	aSyn 5UTR inh	Mdm2 MdmX conf	others
COCCNC(=O)CC(=O)N/N=C/c1cccc(C(=O)OC)c1	-4.2	-2.4	13.1	13.6	2.2	-28.6	.
Cc1nn(C)c(C)c1/C=N/NC(=O)C(C)(C)Oc1ccc(Cl)cc1	-5.1	-6.4	7.3	33.8	6.4	16.3	.
CCOC(=O)NC(=O)/C(C#N)=N\Nc1cccc(Cl)c1	-3.4	-3.6	10.1	58.6*	3.3	3.5	63.6*	FLuc counter=57.9*
CC(C)CN(C(=O)COC(=O)c1ccc(Br)o1)c1c(N)n(Cc2ccccc2)c(=O)[nH]c1=O	.	.	21.7	9.1	20.5	17.9	.
Cc1cccc2cc(C(c3nnnn3Cc3ccccc3)N3CCCc4ccccc43)c(=O)[nH]c12 (configuration not stated)	-3.5	-0.8	-1.4	87.6*	-4.4	-29.2	1.7
CC[C@]12c3[nH]c4ccccc4c3CCN1C(=O)C(CC(=O)NCc1ccc(OC)c(OC)c1)C[C@@H]2C(=O)N1CCN(C(=O)C2CC2)CC1 (some centres not stated)	.	.	-17.8	7.0	-5.9	.	.
Oc1c(Cl)cc(CN2CCOCC2)c2cccnc12	.	.	24.1	77.9*	7.8	.	84.5*	FLuc counter=41.8*
N=c1c2c(-c3ccccc3)c(-c3ccccc3)n(Cc3ccco3)c2ncn1CCCN1CCOCC1	-1.3	-0.9	-10.0	100.3*	-9.5	-30.5	88.2*	FLuc counter=56.0*
O=[N+]([O-])c1cc(C(F)(F)F)ccc1NCCNC(=S)Nc1ccc(Cl)cc1	-1.3	-0.3	-9.5	89.0*	-12.1	-13.0	27.2
COc1ccc(/C=C/c2ccc3cccc(O)c3n2)c(OC)c1OC	-1.9	-0.5	-206.8	99.8*	7.9	-91.8	18.4
C[Si](C)(C)n1ccnc1	2.3	1.8	22.6	13.0	-2.6	-14.8	.
O=C(CSc1nnc(-c2cccs2)n1-c1ccccc1)Nc1ccccc1	-1.9	-3.4	12.9	69.5*	-5.4	-12.2	7.5
COc1ccc(N(CC(=O)Nc2ccc3c(c2)OCO3)S(=O)(=O)c2ccccc2)c(OC)c1	-0.7	-3.5	12.1	-26.7	-4.3	3.8	.
COc1ccccc1N(Cc1ccccc1)S(=O)(=O)c1cccc(C(=O)Nc2ncccc2C)c1	.	.	1.6	16.0	-6.3	5.6	.
COc1ccc(C(=O)Nc2ccc(C(=O)N3CCC(C)CC3)cc2)cc1OC	1.5	-1.4	11.1	-2.3	3.1	2.6	.
CSCCC(NS(=O)(=O)c1ccccc1F)C(=O)N1CCCCCCC1 (configuration not stated)	-2.2	-4.8	-0.3	13.6	11.2	15.8	.
COc1ccc(Cn2c(=O)[nH]c3cc(C(=O)NCc4ccc5c(c4)OCO5)ccc3c2=O)cc1	-1.2	-2.7	-31.9	65.0*	-4.1	45.4	29.4
CCC(CC)C1C(C#N)=C(N)Oc2cc(C)oc(=O)c21 (configuration not stated)	-3.5	-0.9	2.4	-6.3	13.7	-19.4	.
COC(=O)Cn1cnc2c(cnn2-c2ccc(C)cc2)c1=O	-0.6	-1.2	0.8	-6.3	-2.9	-37.0	.
O=C(Cn1nc(-c2ccccc2)ccc1=O)Nc1ccc(NC(=O)c2ccccn2)cc1	-2.6	-2.4	-8.0	83.4*	-1.5	23.5	18.9
Cc1ccc(NC(=O)CN2C(=O)S/C(=C\c3ccccn3)C2=O)cc1C	-3.8	-1.9	-9.0	68.2*	-13.6	.	28.6
CCN(CC)CCNC(=O)c1c(C)n(-c2ccccc2)c2cc(Br)c(OC)cc12	8.0*	-1.8	-8.7	80.7*	-22.3	-32.4	37.7	FLuc counter=37.9*
CCOc1ccc(CCNC(=O)COC(=O)c2cc(OC)cc(OC)c2)cc1OCC	-1.6	-1.4	5.7	-8.4	-8.5	32.1	.
Cc1[nH]n(-c2ccccc2)c(=O)c1N=Nc1ccccc1O	-7.5	-3.5	-20.2	58.8*	27.4	?	58.5*	FLuc counter=42.4*
COc1ccc(CNC(=O)CNC(=O)c2cccs2)c(OC)c1	-1.4	-2.5	10.1	-21.0	-3.5	-5.5	.
SMILES	VIM-2 inhibitor	IMP-1 inhibitor	697 NFkB inh	Mdm2-MdmX inh	Jurkat NFkB inh	aSyn 5UTR inh	Mdm2 MdmX conf	others
COc1ccc(/C=N/NC(=O)c2cccc([N+](=O)[O-])c2)c2ccccc12	-0.2	-1.7	-6.2	86.1*	-1.6	2.0	22.6
Cc1cc2nc(-c3ccc[nH]c3=O)n(Cc3ccccc3F)c2cc1C	-4.6	-4.6	.	.	.	-26.1	.
O=C(c1ccco1)N1CCN(C(=S)Nc2ccc(Br)cc2Cl)CC1	-1.0	-2.5	3.9	6.9	-0.4	4.1	.
CCCCSc1nc(C)cc(SCC(=O)N/N=C/c2cccc(OC)c2O)n1	-3.8	-1.8	-30.5	72.0*	9.6	81.1*	79.5*	FLuc counter=34.4
COCCNC(=O)CN(C(=O)Cn1nnc2ccccc21)c1cccc(C)c1C	-4.3	-1.5	4.7	-21.5	6.3	15.2	.
COc1ccc(C(=O)c2c(-c3ccc(OC)cc3)oc3ccccc23)cc1	.	.	8.4	9.3	6.2	.	.
Cn1nnnc1Sc1ncnc2scc(-c3ccccc3)c12	-2.3	-2.9	9.2	78.3*	-10.5	-59.1	-1.9
CCOC(=O)Cn1c2c(c(=N)c3c1CCC3)CCC2	-1.8	-3.6	-47.9	1.6	-9.2	7.4	.
O=C(NCc1ccccc1)C1=C[C@@H](c2csc3ccccc23)C[C@@H](OCCCCO)O1	-1.7	-0.7	-10.1	74.5*	36.9	94.9*	75.3*	FLuc counter=38.6*
O=C(O)C1=C[C@H](c2csc3ccccc23)C[C@H](OCc2ccc(CO)cc2)O1	1.8	-2.6	8.3	13.7	4.2	-3.0	.
Cc1cc(C(=O)Nc2cc(S(C)(=O)=O)ccc2Cl)c(C)o1	.	.	10.2	-11.6	10.4	.	.
CCOc1ccccc1/C=N\Nc1cnn(Cc2ccccc2)c(=O)c1Cl	-2.6	-0.9	-2.4	53.1*	-16.5	21.9	24.3

Compound activity (PubChem)
